Compound activity deposited in PubChem by several laboratories.
hiPSC survival: enhancers of single-cell hiPSC survival, primary screen, ATPlite luminescence; survival enhancement, % at 20 µM; AID 602274, 2012; 100% = ROCK inhibitor wells, 0% = DMSO; 0.044% of 360,000 active; in the data active = survival enhancement above about 18%;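 also: cells exposed to compounds for 16 hours before the ATP read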
NR1D1 modulator: modulators of Rev-erb alpha DNA binding, primary screen, biochemical, FITC-DNA, fluorescence polarization, uHTS | activity, % at 10 µM | Nuclear receptor subfamily 1 group D member 1 (Homo sapiens), P20393 | Rev-erbα–FITC-DNA binding, 90 min | AID 1259318, 2017 | 0.79% of 370,000 active;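 active = activity above about 14%, limit read from the data; passing the limit was not always enough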
Target sequence (P20393 whole entry, looked up): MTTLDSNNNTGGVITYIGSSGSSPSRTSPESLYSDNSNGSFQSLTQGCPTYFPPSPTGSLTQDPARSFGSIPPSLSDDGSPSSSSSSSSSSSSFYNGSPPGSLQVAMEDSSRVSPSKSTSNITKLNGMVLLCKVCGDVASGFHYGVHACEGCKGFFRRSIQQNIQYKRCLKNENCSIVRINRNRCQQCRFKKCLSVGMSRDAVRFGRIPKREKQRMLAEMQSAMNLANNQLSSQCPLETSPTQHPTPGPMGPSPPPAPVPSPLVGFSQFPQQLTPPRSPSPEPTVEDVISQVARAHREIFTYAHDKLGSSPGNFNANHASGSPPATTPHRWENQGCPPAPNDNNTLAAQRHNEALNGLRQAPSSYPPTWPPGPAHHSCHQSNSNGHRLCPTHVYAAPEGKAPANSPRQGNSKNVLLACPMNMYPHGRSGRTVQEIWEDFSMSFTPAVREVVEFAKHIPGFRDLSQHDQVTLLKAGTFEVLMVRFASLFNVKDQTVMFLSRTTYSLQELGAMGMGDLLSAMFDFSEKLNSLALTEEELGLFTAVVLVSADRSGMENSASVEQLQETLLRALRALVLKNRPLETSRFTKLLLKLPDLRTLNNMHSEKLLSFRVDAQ
beta cell repl: inducers of MIN6 beta-cell proliferation, primary screen, ATP luminescence, uHTS; MIN6 cells proliferation, ATPlite luminescence, 48 h; cells starved in 0.2% serum; 100% = growth in 10% serum; proliferation, % at 10 µM; 0.29% of 330,000 active;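 active = compounds whose signal lies at least 3.5 SD above the mean of all wells on their plate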
PG9 binder: binders of HIV-1 gp120 antibody PG9, primary screen, biochemical, TR-FRET; HIV-1 gp120 / PG9 antibody interaction; TR-FRET gp120-PG9 antibody binding; inhibition, % at 6.7 µM; 0.43% of 360,000 active; AID 624416, 2012; in the data active = inhibition above about 8.5%
T cruzi repl: inhibitors of intracellular T. cruzi growth, primary screen, luminescence, NIH3T3 host cells; T. cruzi beta-gal in NIH3T3, 90 h; inhibition, % (concentration not given with the values); 1.4% of 300,000 active;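 active = mean inhibition across valid replicates above about 55%, limit read from the data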;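 also: signal also drops with host cell toxicity which is not excluded here; higher percent means less beta-gal luminescence so fewer parasites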
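Incubation – ≥90 h infection period, 3 h prior cell attachment · System – NIH/3T3 fibroblasts plus reporter T. cruzi · Doses – compound pinned at 50 nL/well, DMSO · Read-out basis – percent inhibition of parasite-derived β-gal signal · Signal – luminescent β-galactosidase signal after 60 min lysis · Also added – 5000 T. cruzi trypomastigotes/well · Medium – Low-serum DMEM with 2% FBS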
H9c2 TAG inh: inhibitors of triacylglycerol accumulation, primary screen, cell-based, uHTS, fluorescence, H9c2; H9c2 cells, Nile Red lipid (TAG) fluorescence; cells loaded with 200 µM oleic acid; inhibition, % at 12.5 µM; 0.66% of 230,000 active; AID 651582, 2012;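 active = pattern-corrected inhibition of lipid staining of at least 50% with the nuclear-stain viability signal not falling by more than 50%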
A number is an active result; - = inactive; ? = inconclusive; . = not tested or not shown. Compounds with a hit are over-represented: about 2.9% of the library has one in this group of screens.

SMILES | hiPSC survival | NR1D1 modulator | beta cell repl | PG9 binder | T cruzi repl | H9c2 TAG inh
CCn1c2ccccc2c2cc(CNCCCN3CCOCC3)ccc21 | - | - | - | - | 61 | -
CN1CCN(CC(O)c2ccccc2)CC1 (centres undefined) | . | . | - | . | 55 | .
Cc1c(C)c2cc(Cl)c(OCc3nn[nH]n3)cc2oc1=O | - | - | - | - | - | -
CCc1cc2cccc(C)c2nc1SCC(=O)Nc1nonc1C | - | - | - | - | - | -
CCOc1ccc(NC(=O)c2cn(-c3ccc(OCC)cc3)c(=O)c3cc(OC)c(OC)cc23)cc1 | - | - | - | - | ? | -
Cc1c(O)ccc(/C=N/Nc2nc(-c3cccnc3)nc3ccccc23)c1O | - | - | - | - | 56 | 69
CCOc1cc(/C=C2\CN(C)C/C(=C\c3ccc(O)c(OCC)c3)C2=O)ccc1O | - | - | - | - | 62 | .
CCN(CC)S(=O)(=O)c1cccc(C(=O)Nc2cc(C)cc(C)c2)c1 | - | - | - | - | - | -
COc1cc(CCN2C(=O)c3cccc4cccc(c34)C2=O)c(S(=O)(=O)N2CCC(C)CC2)cc1OC | - | - | - | - | 59 | .
C/C(=N\Nc1cc(N2CCCCC2)nc(C)n1)c1ccc(Br)cc1 | - | - | - | - | 72 | -
O=C(Nc1nncs1)c1ccccc1Br | - | - | - | - | . | .
COc1cc(CN2CCCCC2)ccc1OCc1ccccc1 | - | - | - | - | 82 | .
COc1ccc(CC(=O)Nc2nccs2)cc1OC | - | - | - | - | - | .
CCCOc1ccc(CNCCCOCC)cc1OC | - | - | - | - | 63 | -
O=C1C(Cl)=C(N2CCC(C(=O)O)CC2)C(=O)c2ccccc21 | - | . | - | . | - | -
CN(C)CCOC1(Cc2ccc(F)cc2)CCC(C(C)(C)C)CC1 (centres undefined) | - | - | . | - | . | -
CCn1cc(C(=O)OC)c(=O)c2cc(S(=O)(=O)N(C)C3CCCCC3)ccc21 | - | - | - | - | - | -
CC(=O)N(Cc1ccc(F)cc1)C1=C(NCc2ccccc2)C(=O)c2ccccc2C1=O | - | . | . | . | 67 | -
COc1ccc(Cl)cc1NC(=S)NCCC(c1ccccc1)c1ccccc1 | - | - | - | - | 56.2 | .
Fc1ccc(N2CCN(c3ncnc4c3nnn4Cc3ccccc3Cl)CC2)cc1 | - | - | - | - | 63 | -
CNC(=S)N1N=C(c2ccc(C)cc2)CC1c1cc(OC)ccc1OC (centres undefined) | - | - | - | - | - | -
COc1ccc(NC(=O)C(NC(=O)Cc2cccs2)c2ccc(C)cc2)cc1 (centres undefined) | - | - | - | - | - | .
CCOc1ccc(CN2CCN(Cc3[nH]c4ccc(OC)cc4c3C)CC2CCO)cc1 (centres undefined) | - | - | - | - | 72 | -
O=c1[nH]c(=O)c2cc([N+](=O)[O-])cc([N+](=O)[O-])c2[nH]1 | - | - | - | - | 72 | -
CCC(C)(C)n1nnnc1C(c1ccc(C)cc1)N1CCSCC1 (centres undefined) | - | - | - | - | - | -
SMILES | hiPSC survival | NR1D1 modulator | beta cell repl | PG9 binder | T cruzi repl | H9c2 TAG inh
COc1cccc(/C=N/N2CCN(c3ccncc3S(=O)(=O)N3CCCCC3)CC2)c1 | - | - | - | - | 65.7 | -
CCC(C)(C)n1nnnc1C(c1cccnc1)N1CCCC(C)C1 (centres undefined) | - | - | - | - | - | .
COc1ccc(-c2c(C(C)=O)c(C)nc3sc4c(c23)NC(c2ccccc2)NC4=O)cc1 (centres undefined) | - | - | - | - | - | .
CN(C)c1oc(-c2ccc(OCc3ccc(Cl)cc3)cc2)nc1C#N | - | - | - | - | 63 | .
CC1(C)CC2CC(C)(CN2C(=O)COC(=O)c2cccc(O)c2)C1 (centres undefined) | - | - | - | - | . | -
CCOc1ccccc1NC(=O)c1ccc(OCC(=O)N2CCOCC2)c(OC)c1 | - | - | - | - | . | -
Cc1cc(C)c2c(=O)n(CC(=O)Nc3ccc(Cl)cc3)sc2n1 | - | - | - | - | 60 | -
O=C(Nc1ccc2c(c1)OCCO2)c1cc2sccc2n1Cc1ccc(F)cc1 | - | - | - | - | - | -
CCN(CC)CCn1c(=N)n(CCO)c2ccccc21 | - | - | - | - | - | -
CCC(=O)Oc1ccc2c(C)cc(=O)oc2c1C(=O)c1ccccc1 | - | - | . | - | - | .
O=C(O)CNc1nc(-c2ccccc2)nc2c1oc1ccccc12 | - | - | - | - | - | -
C/C(Cn1nnc([N+](=O)[O-])n1)=N\NC(=O)c1ccc(Cl)c(Cl)c1 | - | . | - | - | 65.8 | .
CS(=O)(=O)c1ccc(C(=O)OCc2nnc(-c3ccccc3)o2)cc1[N+](=O)[O-] | - | - | . | - | 75.7 | -
CC(C/C=N/NC(=O)COc1cc(Cl)ccc1Cl)c1ccccc1 (centres undefined) | - | - | - | - | - | -
N=c1n(CC(=O)c2ccc(Br)s2)c2ccccc2n1Cc1ccccc1 | - | - | - | - | - | 53
COc1ccc(Cl)cc1Nc1nc(-c2cccnc2)cs1 | - | - | - | - | 56 | .
Cn1nc(-c2ccccn2)nc2c(=O)n(C)c(=O)nc1-2 | - | - | - | - | 59 | -
CCOC(=O)C1=C(C)NC(=O)NC1c1ccc2c(c1)OCO2 (centres undefined) | - | - | - | - | - | -
CCOC(=O)/C(C#N)=C/c1ccc(OCC(=O)Nc2cc(C)ccc2C)c(OC)c1 | - | - | - | - | - | -
CCN(CC)CCSc1nc(O)c(-c2ccccc2)c(=O)n1-c1ccccc1 | - | - | - | - | - | -
Cc1cc(=O)oc2cc(NC(=O)c3ccnn3C)ccc12 | - | . | - | . | - | -
CN1CCc2c(sc3nc(SCC(N)=O)n(-c4ccccc4)c(=O)c23)C1 | - | - | - | - | - | -
O=C(NCCc1c[nH]c2ccccc12)c1cc([N+](=O)[O-])cc([N+](=O)[O-])c1 | - | - | - | - | 69 | .
CCCCc1c(C)c(C#N)c2nc3ccccc3n2c1Cl | . | . | . | . | - | .
CSc1nc(NCc2ccccc2)c2c3c(sc2n1)CN(C)CC3 | - | - | - | - | 55 | -
O=C(NNC(=S)Nc1ccc(Cl)c(Cl)c1)c1ccccn1 | - | - | - | - | 62.2 | -
NC(=N\N=Cc1ccccc1)/C(N)=N/N=Cc1ccccc1 | - | - | . | - | . | -
